From ChEMBL document CHEMBL5500359, “Identification of a new bisindolinone arresting IGROV1 cells proliferation” (Eur J Med Chem, 2024)
The source made the active and inactive calls. The rule behind the calls is not given here.

Assays:
IGROV-1 [1] = test: Induction of cell cycle arrest in human IGROV-1 cells assessed as increase in cell accumulation at G0/G1 phase at 5 uM incubated for 24 hrs by PI staining based flow cytometry relative to control; type: functional
Method in brief: (§1)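 IGROV1 plated 2×10^4 cells/cm², after 24 h given 5 μM for 24 h; cells detached, PBS-washed, stained 30 min at room temperature in dark with 50 μg/mL propidium iodide, 10 μg/mL RNase, 0.01% Igepal, 0.1% sodium citrate; DNA content by flow cytometry, phase percentages versus untreated.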

Renal cancer cell line [2] = test: Cytostatic activity against human Renal cancer cells incubated for 48 hrs by SRB assay; type: functional
Method in brief: (§2)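 NCI-60 five-concentration screen: lines seeded 5×10^3–4×10^4 cells/well depending on line; compound diluted in fresh medium at scalar concentrations 0–100 or 0–1000 μM; 48 h exposure, in situ fixation, sulforhodamine B protein staining, optical density read; GI50, TGI and LC50 per NCI procedures; panel mean = mean graph midpoint.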

Renal cancer cell line [3] = test: Cell growth inhibition of human Renal cancer cells incubated for 48 hrs by SRB assay; type: functional; method in brief: as §2
CNS carcinoma cell [4] = test: Cell growth inhibition of human CNS carcinoma cells incubated for 48 hrs by SRB assay; type: functional; method in brief: as §2
IGROV-1 [5] = test: Antiproliferative activity against human IGROV-1 cells at 5 uM incubated upto 48 hrs by quantitative phase imaging microscopy; type: functional, cell-based
Method in brief: (§3)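 Quantitative phase imaging on IGROV1 seeded 4×10^3/well, 24 h later given 5 μM (six replicates; DMSO ≤0.1% final). Images hourly for 2 days at 37 °C, 5% CO2. Cell count and confluence normalized to experiment start; doubling time derived from growth.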

IGROV-1 [6] = test: Induction of cell cycle arrest in human IGROV-1 cells assessed as decrease in cell accumulation at S phase at 5 uM incubated for 24 hrs by PI staining based flow cytometry relative to control; type: functional; parameters: scale not given: the % may be the effect or the level left; method in brief: as §1
Colon carcinoma cell = test: Cytostatic activity against human Colon carcinoma cells incubated for 48 hrs by SRB assay; type: functional; method in brief: as §2
IGROV-1 [7] = test: Induction of DNA damage in human IGROV-1 cells assessed as increase in gamma-H2AX phosphorylation at 5 uM pretreated for 24 hrs followed by UV exposure for 6 hrs by Western blot analysis; type: functional, cell-based; conditions: time 30.0 hrs
Method in brief: (§4)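 IGROV1 pretreated 24 h with 5 μM, then UV-irradiated with a 7.5 W lamp for 3 min; UV alone as positive control. Cyclin D1 and RAD51 by RIPA-lysate Western blot normalized to α-tubulin; γH2AX by acid-extracted histone blot normalized to H1; percent of vehicle, mean ± SD, three experiments.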

Prostatic carcinoma cell = test: Cell growth inhibition of human Prostate carcinoma cells incubated for 48 hrs by SRB assay; type: functional; method in brief: as §2
[8] = Selectivity index, ratio of IC50 for human HDFa cells to IC50 for human IGROV-1 cells; type: functional
Method in brief: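 IGROV1 and HDFa in RPMI 1640 + 10% FCS, 2 mM glutamine, 37 °C, 5% CO2; seeded 1.5×10^4/well, after 24 h exposed 24 h to 0.010–500 μM (DMSO ≤0.1%). MTT 0.2 mg/mL in PBS 2 h at 37 °C, absorbance 570 nm; IC50 from dose-response, three independent experiments each in triplicate; SI = HDFa IC50/IGROV1 IC50.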

[9] = system: Panel NCI-60 (60 carcinoma cell lines); test: Cytostatic activity against human Panel NCI-60 (60 carcinoma cell lines) incubated for 48 hrs by SRB assay; type: functional; method in brief: as §2
NSCLC = test: Cell growth inhibition of human NSCLC cells incubated for 48 hrs by SRB assay; type: functional; method in brief: as §2
Breast cancer cell line [10] = test: Cytostatic activity against human Breast cancer cells incubated for 48 hrs by SRB assay; type: functional; method in brief: as §2
IGROV-1 [11] = test: Downregulation of CCND1 level in human IGROV-1 cells at 5 uM incubated for 6 hrs by Western blot analysis; type: functional, cell-based
Method in brief: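 IGROV1 exposed to 5 μM; RIPA lysates at 4 °C, protein quantified, SDS-PAGE (12.5% or 7.5%), nitrocellulose blot probed overnight at 4 °C for cyclin D1 or α5 integrin subunit; densitometry normalized to α-tubulin, percent of vehicle, mean ± SD of three experiments.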

IGROV-1 [12] = test: Downregulation of CCND1 mRNA level in human IGROV-1 cells at 5 uM pretreated for 24 hrs followed by UV exposure for 6 hrs by qRT-PCR analysis; type: functional, cell-based; conditions: time 30.0 hrs
Method in brief: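 IGROV1 pretreated 24 h with 5 μM then UV-irradiated (7.5 W lamp, 3 min); CCND1 and RAD51 mRNA by qRT-PCR after column RNA extraction and reverse transcription, fold change versus vehicle; at least triplicate, Student's t-test.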

Melanoma cell line [13] = test: […] against human Melanoma cells incubated for 48 hrs by SRB assay; type: functional; conditions: read-out: LC50 (the source's name)
Method in brief: (§5)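 NCI DTP five-concentration screen. Cells were seeded at 5 × 10³–4 × 10⁴ cells/well, depending on the line. Compounds were diluted in fresh medium and added at scalar concentrations over 0–1000 µM or 0–100 µM. After 48 h the cells were fixed in situ, stained with sulforhodamine B, and optical density was read. GI50, TGI and LC50 were derived by NCI procedures, and the panel mean is the mean graph midpoint.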

IGROV-1 [14] = test: Downregulation of RAD51 level in human IGROV-1 cells at 5 uM pretreated for 24 hrs followed by UV exposure for 6 hrs by Western blot analysis; type: functional, cell-based; conditions: time 30.0 hrs; method in brief: as §4
[15] = Upregulation of histone H4 acetylation in human IGROV-1 cells incubated for 6 hrs by Western blot analysis relative to control; type: functional
Method in brief: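 IGROV1 seeded 1.5×10^4 cells/cm², after 48 h exposed 6 h to 5 μM final; histones acid-extracted (0.4 N H2SO4) from nuclei isolated with 10 mM butyrate washes, acetone-precipitated, 15% SDS-PAGE, blotted with anti-acetyl-lysine; densitometry normalized to histone H1, percent of vehicle, mean ± SD of three experiments.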

Breast cancer cell line [16] = test: Cell growth inhibition of human Breast cancer cells incubated for 48 hrs by SRB assay; type: functional; conditions: read-out: LC50 (the source's name); method in brief: as §5
IGROV-1 [17] = test: Downregulation of CCND1 mRNA level in human IGROV-1 cells at 5 uM incubated for 6 hrs by RT-PCR analysis; type: functional, cell-based
Method in brief: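 IGROV1 given 5 μM versus vehicle; RNA extracted by spin column, reverse transcribed, CCND1, CDKN1A and ITAG5 transcripts quantified by qRT-PCR as fold change versus vehicle; at least triplicate, Student's t-test, p<0.05.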

Melanoma cell line [18] = test: Cell growth inhibition of human Melanoma cells incubated for 48 hrs by SRB assay; type: functional; method in brief: as §2
CNS carcinoma cell [19] = test: Cytostatic activity against human CNS carcinoma cells incubated for 48 hrs by SRB assay; type: functional; method in brief: as §2
IGROV-1 [20] = test: Antiproliferative activity against human IGROV-1 cells assessed as doubling time at 5 uM incubated for 24 to 48 hrs (reference value: 23.9 +/- 2.4 hrs); type: functional; conditions: time 24-48 hrs; method in brief: as §3
IGROV-1 [21] = test: Effect on directionality of human IGROV-1 cells at 5 uM incubated for 24 hrs; type: functional, cell-based
Method in brief: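 Livecyte quantitative phase imaging, label-free single-cell tracking; IGROV1 seeded 4×10^3/well, treated after 24 h with 5 μM in six replicates; frames every 60 min for 2 days, 10× objective, 37 °C, 5% CO2. Each cell tracked for displacement, instantaneous velocity and directionality.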

Ovarian cancer cell line = test: Cytostatic activity against human Ovarian cancer cells incubated for 48 hrs by SRB assay; type: functional; method in brief: as §2
[22] = Cell growth inhibition of human Leukemia cancer cells incubated for 48 hrs by SRB assay; type: functional; method in brief: as §2

CC(C)(C)c1cc(/C=C2/C(=O)Nc3cc(Cl)ccc32)c(O)c(/C=C2/C(=O)Nc3cc(Cl)ccc32)c1
Activity (IGROV-1 [1]): 13.4% | GI (Renal cancer cell line [2]): 11.22 µM | GI50 (Renal cancer cell line [3]): 2.69 µM | GI50 (CNS carcinoma cell [4]): 2.75 µM | Activity (IGROV-1 [5]): Active | Activity (IGROV-1 [6]): 21.2% | TGI (Colon carcinoma cell): 13.2 µM | Activity (IGROV-1 [7]): Active | GI (Prostatic carcinoma cell): 3.63 µM | Ratio IC50 [8]: 3.64 | GI [9]: 12.02 µM | GI (NSCLC): 3.63 µM | TGI (Breast cancer cell line [10]): 13.2 µM | Activity (IGROV-1 [11]): Active | Activity (IGROV-1 [12]): Active | CC50 (Melanoma cell line [13]): 8.51 µM | Activity (IGROV-1 [14]): Active | Activity [15]: 68.5% | CC50 (Breast cancer cell line [16]): 2.95 µM | Activity (IGROV-1 [17]): Active | GI (Melanoma cell line [18]): 2.82 µM | GI (CNS carcinoma cell [19]): 11.75 µM | Time (IGROV-1 [20]): 113.3 h | Activity (IGROV-1 [21]): inactive | TGI (Ovarian cancer cell line): 10 µM | GI50 [22]: 2.45 µM
